System: Plasmodium berghei
Assay: Antimalarial activity as survivor numbers at day 60 for drug-sensitive Plasmodium berghei infected mice (Mus musculus) after 72 hr
Format: functional
How it was run: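 Normal drug-sensitive P. berghei infection in mice. A single subcutaneous dose was given 72 h postinfection, dissolved or suspended in sesame or peanut oil. Groups were five animals (ten where indicated). Mice alive at 60 days postinfection were counted as "cured", without subinoculation confirmation. Toxic deaths on days 2–5 were recorded separately.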

With `Nc1nc(N)c2cc(S(=O)(=O)c3ccc4ccccc4c3)ccc2n1` as the compound, how does the survivors at day 60 read?
The survivors at day 60 was 5.
